From PubChem
Hits are enriched below; roughly 3.7% of the tested compounds scored in any of these assays.
NPY Y2 blocker – blocks the human neuropeptide Y Y2 receptor; P49146; NPY-Y2 expressing cells, antagonist mode; inhibition, % at 2.7 µM; 140,000 compounds, 0.99% hits;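 further: 0% = vehicle with agonist challenge and 100% = reference antagonist with challenge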
Furin inh – blocks human furin protease activity; P09958; purified furin, fluorogenic substrate cleavage; inhibition, % at 20 µM or 30 µM; 220,000 compounds, 0.061% hits; AID 463115; in the data active means inhibition above about 25%
Target sequence (P09958 108-714 limits assumed): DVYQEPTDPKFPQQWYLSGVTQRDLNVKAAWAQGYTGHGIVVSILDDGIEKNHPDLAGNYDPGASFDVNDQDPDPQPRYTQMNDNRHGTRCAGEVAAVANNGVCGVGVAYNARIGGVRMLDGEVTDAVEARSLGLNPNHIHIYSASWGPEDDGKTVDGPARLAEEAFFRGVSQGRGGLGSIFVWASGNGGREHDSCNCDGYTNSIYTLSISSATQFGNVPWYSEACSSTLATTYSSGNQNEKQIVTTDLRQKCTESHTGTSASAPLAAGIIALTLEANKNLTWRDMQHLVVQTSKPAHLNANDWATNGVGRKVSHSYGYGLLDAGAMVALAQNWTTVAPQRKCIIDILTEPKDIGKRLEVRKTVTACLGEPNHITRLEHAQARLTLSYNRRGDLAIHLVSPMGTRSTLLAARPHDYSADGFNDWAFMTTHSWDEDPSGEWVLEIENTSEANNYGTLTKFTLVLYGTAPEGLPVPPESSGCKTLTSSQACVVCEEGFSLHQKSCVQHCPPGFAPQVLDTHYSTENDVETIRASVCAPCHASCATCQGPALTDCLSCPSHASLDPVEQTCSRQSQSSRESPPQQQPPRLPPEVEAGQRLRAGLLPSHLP
NPY-Y1 PAM-ag – potentiators or agonists of human neuropeptide Y receptor Y1 | 220,000 compounds, 0.37% hits | NPY-Y1 expressing cells, potentiator/agonist activation | activation, % at 3.6 µM | P25929; in the data active means activation above about 33%, passing the limit was not always enough;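 further: cells stimulated with NPY at EC10 then isoproterenol at EC100; 0% = low agonist plus stimulus and 100% = saturating agonist plus stimulus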
NPY2 pot ag – potentiates or activates human NPY-Y2 receptor. activation, % at 3.6 µM. cells expressing NPY-Y2, potentiator/agonist read-out. P49146. 220,000 compounds, 0.45% hits. AID 1359; in the data active means activation above about 27%;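 further: cells stimulated with NPY near EC25 plus isoproterenol at EC100; 0% = vehicle plus submaximal agonist and 100% = vehicle plus saturating agonist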
KCC2 mod – modulates chloride dependent transport by human KCC2. KCC2 cells, thallium flux FluoZin-2 fluorescence. Q9H2X9. 190,000 compounds, 2.2% hits. B-score of Tl+ flux slope (higher = more flux/activation; lower = inhibition) at 10 µM;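 active means thallium flux slope and its plate-corrected score both differing from the plate sample mean at a set confidence after two filtering rounds, in either direction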;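 further: slope of fluorescence scaled to starting intensity during 10 to 20 s after thallium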
NPY-Y1 antag – blocks the human neuropeptide Y Y1 receptor | P25929 | HEK293-CNG Y1 cells, membrane potential fluorescence; NPY at EC95, then isoproterenol | 200,000 compounds, 1% hits | inhibition, % at 3.6 µM;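 active means inhibition above the campaign mean inhibition of all tested compounds plus 3 SD, cut at about 20% in these data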;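 further: 0% = DMSO wells given NPY plus isoproterenol and 100% = isoproterenol alone without NPY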
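System: HEK293 cells with Y1 receptor plus CNG channel / Probe or stimulus: NPY 25 nM then isoproterenol 1 µM plus Ro 20-1724 25 µM / Compound: one concentration, 3.6 µM, in 0.4% DMSO / Schedule: compound incubation 1 h at room temperature, readout 45 min post-stimulation / Measured by: membrane potential fluorescence / Read-out: % inhibition of NPY effect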
NPY-Y1 ant conf – human NPY-Y1 antagonism, confirmation. shares compounds with NPY-Y1 antag. HEK293-CNG NPY-Y1, membrane potential fluorescence, cAMP; NPY challenge against isoproterenol-raised cAMP. inhibition, % at 3.6 µM. 1,200 compounds, 21% hits. AID 1254; in the data active means inhibition above about 20%;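 further: 0% = vehicle with agonist plus stimulus and 100% = stimulus alone without agonist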
NPY-Y2 antag ct – antagonizes human NPY-Y2, counter-screen to NPY-Y1 antagonists; shares compounds with NPY-Y1 antag; HEK293 NPY-Y2 CNG membrane potential fluorescence, antagonism; cells given NPY, then isoproterenol; inhibition, % at 3.6 µM; 1,200 compounds, 28% hits;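 further: 0% = DMSO with agonist challenge and 100% = reference antagonist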
Starred values were filed as active, the others as inactive; nt = not tested or not shown. Unless noted, no stated cut-off is given here; in the data, active means inhibition above about 17%; inactive means the rest.

SMILES	NPY Y2 blocker	Furin inh	NPY-Y1 PAM-ag	NPY2 pot ag	KCC2 mod	NPY-Y1 antag	NPY-Y1 ant conf	NPY-Y2 antag ct
COc1ccc(NC(=S)NNC(=O)COc2ccc(Cl)cc2Cl)cc1	4	-15	2	7	3.7	-3	nt	nt
COc1ccccc1OCC(=O)Nc1cccc(-c2nc3ccccc3o2)c1	14	-15	-67	-27	0.84	20*	16	10
CC12CCC(C(=O)N(NC(=O)c3cc(Cl)ccc3O)C1=O)C2(C)C (configuration not stated)	4	-13	2	-21	0.61	12	nt	nt
CCOC(=O)c1ccccc1NC(=O)Cn1c(=O)n(Cc2ccccc2)c(=O)c2c(C)c(C)sc21	7	0	-2	-2	0.084	1	nt	nt
c1ccc(-c2ncc(CN3CCN(c4ccccn4)CC3)[nH]2)cc1	nt	-19	7	-23	0.6	nt	nt	nt
COc1cc(/C=N/NC(=O)CSc2nc3ccccc3n2C)cc(OC)c1OC	0	-13	-20	-21	1.9	10	nt	nt
Cc1ccc(C)c(C(=O)CN2C3=NCCCN3c3ccccc32)c1	8	-2	-5	-2	0.023	26*	11	12
O=C(CCn1c(=O)oc2ccccc21)N1CCOCC1	-2	-13	-17	-7	nt	0	nt	nt
Cc1ccc(-c2cc3cccc[n+]3cc2-c2ccc(C)cc2)cc1	14	-18	-62	-16	0.78	22*	32*	21*
Cc1ccc(C(=O)NC(=S)Nc2ccc(CN3CCCCC3)cc2)c(C)c1	nt	-18	-32	-31	1.8	24*	18	27*
O=C(COC(=O)CCC(=O)c1ccc2c(c1)OCCO2)NCc1ccc2c(c1)OCO2	7	-3	-28	-12	-0.54	21*	12	9
CCC1=Nc2cc(C(=O)O)ccc2Sc2ccc(Cl)cc21	4	-14	14	-1	-0.037	69*	2	1
O=C(Cn1cnc2c(nnn2Cc2ccc(Cl)cc2)c1=O)c1ccccc1	nt	-3	-4	-17	-2.6	-3	nt	nt
CC(=O)N(c1nc(CCl)cs1)c1cccc(C)c1C	nt	-15	9	-6	-1.7	1	nt	nt
Cc1[nH]c2ccccc2c1C(=O)CSc1ccc(Cl)cc1	nt	-27	10	-14	nt	-1	nt	nt
CCN(CC)CCNC(=S)NC(=O)c1cn(-c2ccccc2)nc1-c1ccc(OC)cc1	nt	-33	-43	-43	-0.042	26*	17	32*
CCc1cccc2c(C(=O)COC(=O)c3nn(C)c(=O)c4ccccc34)c[nH]c12	2	-23	-15	-9	0.0027	2	nt	nt
O=[N+]([O-])c1cc2c(c(CSc3ncccn3)c1)OCOC2	nt	-17	4	-7	-1.4	24*	3	6
COc1ccc(-c2c(C(F)(F)F)nn(C)c2NC(=O)CSCC(=O)O)cc1	nt	-23	-3	2	0.95	nt	nt	nt
COc1cccc(CNC(=O)C(c2ccc(Cl)cc2)C(C)C)c1 (configuration not stated)	11	-3	-5	-8	-0.072	21*	17	7
COc1ccc(N(C)S(=O)(=O)c2cccc(C(=O)NC3CCC(C)CC3)c2)cc1 (configuration not stated)	nt	-14	-3	-6	-2.1	46*	27*	15
CCOC(=O)C(=O)Nc1ccc(S(=O)(=O)N2CCOCC2)cc1OC	3	-9	-15	-17	-0.49	9	nt	nt
Cc1csc(NC(=O)CSc2nnc(-c3ccco3)n2C)n1	-1	-15	10	5	-1.4	-4	nt	nt
CC(=O)c1ccc(NC(=O)C(C)Nc2ccc(Cl)cc2)cc1 (configuration not stated)	nt	-26	12	11	0.34	-3	nt	nt
Cc1ccccc1Oc1cc(NC(=O)Cn2cnc([N+](=O)[O-])c2)cc([N+](=O)[O-])c1	nt	-13	32	16	0.39	25*	-5	-5
Cc1ccc(OCC(=O)n2nc(C)cc2C)c(Br)c1	6	-12	-17	-19	-0.19	7	nt	nt
